# Results published in publication PMC2646117 (Cell host & microbe, 2008).
# Where two headings read alike, the source gives them in different places.
# What was measured:
# [1] = test system: PbΔfabI; assay: Ex vivo drug susceptibility assay, P. berghei asexual blood stages; type: cell-based; details: Plasmodium berghei
# [2] = test system: PbfabI^Rec; assay: Ex vivo drug susceptibility assay, P. berghei asexual blood stages; type: cell-based; details: Plasmodium berghei
# Summary of the method: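 Ex vivo growth of P. berghei asexual blood-stage parasites exposed to the test compound was measured by [³H]-hypoxanthine assay. IC50 was calculated by linear regression. Each compound was tested in duplicate on at least two separate occasions.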
# [3] = test system: ANKA; assay: Ex vivo drug susceptibility assay, P. berghei asexual blood stages; type: cell-based; details: Plasmodium berghei
# [4] = test system: P. berghei (KBG-173 line); type: in vivo; details: for parasitemia on day 6 post-infection: three days twice-daily divided dose
# [5] = test system: PffabI(A217V)^Dd2; assay: Drug susceptibility assay, transgenic line; type: cell-based, P. falciparum; details: Plasmodium falciparum
# [6] = test system: P. falciparum Dd2; type: cell-based; details: Plasmodium falciparum, DD2, read-out: mean IC50
# [7] = test system: P. berghei; details: SC, 3 mg/kg/day, four days; ref Surolia and Surolia, 2001; cited from earlier work
# [8] = test system: recombinant PfFabI A217V; details: recombinant PfFabI A217V versus wild type; ref Kapoor et al., 2004; cited from earlier work
# [9] = test system: PfΔfabI^2; assay: Drug susceptibility assay, pffabI knockout clone; type: cell-based, P. falciparum; details: Plasmodium falciparum, read-out: IC50 (mean ± SEM)
# [10] = test system: Dd2^attB; assay: Drug susceptibility assay, parental line; type: cell-based, P. falciparum; details: Plasmodium falciparum
# [11] = test system: P. falciparum 3D7; type: cell-based; details: Plasmodium falciparum, 3D7, read-out: mean IC50
# [12] = test system: PffabI(WT)^Dd2; assay: Drug susceptibility assay, transgenic line; type: cell-based, P. falciparum; details: Plasmodium falciparum
# [13] = test system: 3D7^attB; assay: Drug susceptibility assay, parental line; type: cell-based, P. falciparum; details: Plasmodium falciparum
# [14] = test system: PffabI(WT)^3D7; assay: Drug susceptibility assay, transgenic line; type: cell-based, P. falciparum; details: Plasmodium falciparum
# [15] = test system: PffabI(A217V)^3D7; assay: Drug susceptibility assay, transgenic line; type: cell-based, P. falciparum; details: Plasmodium falciparum
# [16] = test system: PfΔfabI^1; assay: Drug susceptibility assay, pffabI knockout clone; type: cell-based, P. falciparum; details: Plasmodium falciparum, read-out: IC50 (mean ± SEM)
structure (smiles),measurement,setting,value
CCN(CC)CCCC(C)Nc1ccnc2cc(Cl)ccc12 (centres unmarked) [chloroquine],IC50,[1],11 ± 0.1 nM
same,IC50,[2],13 ± 0.6 nM
same,IC50,[3],10.4 ± 0.3 nM
"Oc1cc(Cl)ccc1Oc1ccc(Cl)cc1Cl [triclosan, 5-chloro-2-(2,4-dichlorophenoxy)phenol]",IC50,[1]; read-out: IC50 (means±SEM),1400 ± 100 nM
same,parasitemia at doses above 128 mg/kg/day,"[4]; PO or SC, doses higher than 128 mg/kg/day",failed to further suppress the parasitemias
same,survival times,"[4]; PO, 64 mg/kg/day",slight extension in survival times
same,survival rate at day 31,"[4]; PO, 128 mg/kg/day",30%
same,parasitemia on day 6 post-infection,"[4]; PO, 128 mg/kg/day, placebo control 61%",27%
same,survival rate at day 31,"[4]; PO, 256 mg/kg/day",30%
same,mortality / overall survival (toxicity),"[4]; PO, 512 mg/kg/day",some early mortality and decreased overall survival rates
same,survival,"[4]; SC route, 16 to 512 mg/kg/day",≤ 50%
same,parasitemia on day 6 post-infection,"[4]; SC, 128 mg/kg/day, placebo control 57%",13%
same,suppression of P. berghei parasitemia,[7],75%
same,IC50,[2]; read-out: IC50 (means±SEM),1500 ± 200 nM
same,decrease in binding affinity conferred by A217V mutation,[8],"7,000 fold"
same,IC50,[9],2400 ± 300 nM
same,IC50,"[10]; DD2, read-out: IC50 (mean±SEM)",3100 ± 700 nM
same,IC90,"[10]; DD2, read-out: IC90 (mean±SEM)",7200 ± 700 nM
same,IC50,[11],1800 nM
same,IC50,[3]; read-out: IC50 (means±SEM),1200 ± 100 nM
same,IC90,"[13]; 3D7, read-out: IC90 (mean±SEM)",4800 ± 600 nM
same,IC50,[16],2200 ± 200 nM
